Test results published in ChEMBL document CHEMBL4251671, “Microporenic Acids A-G, Biofilm Inhibitors, and Antimicrobial Agents from the Basidiomycete Microporus Species” (J Nat Prod, 2018).
Converted amounts (≈) assume the structure as drawn. The source made the active and inactive calls. No cut-off for these calls is given here.

Columns and labels:
[1] = tested on: L929; assay: Cytotoxicity against mouse L929 cells assessed as inhibition of cell growth after 5 days by MTT assay; format: cell-based; conditions: L929, 120 h
Method in brief: (§1)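 IC50 determined by the previously described in vitro cytotoxicity method against mouse fibroblast L929 and HeLa-derived KB-3.1 cells. Compounds were tested from a starting concentration of 37 μg/mL.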

[2] = tested on: Mucor plumbeus; assay: Antimicrobial activity against Mucor plumbeus MUCL 49355 by serial dilution method; format: functional
Method in brief: (§2)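 MIC by serial dilution in microtiter plates, in triplicate. YMG medium for yeasts and filamentous fungi, EBS for bacteria. Starting concentration 300 μg/mL.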

[3] = tested on: Escherichia coli; conditions: DSM 498
[4] = tested on: Bacillus subtilis; assay: Antimicrobial activity against Bacillus subtilis DSM 10 by serial dilution method; format: functional; method in brief: as §2
[5] = tested on: Staphylococcus aureus; assay: Antimicrobial activity against Staphylococcus aureus DSM 346 by serial dilution method; format: functional; method in brief: as §2
[6] = tested on: Micrococcus luteus; assay: Antimicrobial activity against Micrococcus luteus DSM 1790 by serial dilution method; format: functional; method in brief: as §2
[7] = tested on: KB 3-1; assay: Cytotoxicity against human KB 3.1 cells assessed as inhibition of cell growth at 37 ug/ml after 5 days by MTT assay; format: cell-based; conditions: kb 3-1, 120 h
[8] = tested on: Yamadazyma tenuis; assay: Antimicrobial activity against Candida tenuis MUCL 29982 by serial dilution method; format: functional; method in brief: as §2
[9] = tested on: L929; assay: Cytotoxicity against mouse L929 cells assessed as inhibition of cell growth at 37 ug/ml after 5 days by MTT assay; format: cell-based; conditions: l929, 120 h
[10] = tested on: Wickerhamomyces anomalus; assay: Antimicrobial activity against Pichia anomala DSM 6766 by serial dilution method; format: functional; method in brief: as §2
[11] = tested on: Escherichia coli; assay: microbe, parasite or virus in culture; conditions: DSM 498
[12] = tested on: Staphylococcus aureus; assay: Antibiofilm activity against Staphylococcus aureus DSM 1104 at 75 ug/ml after 24 hrs by crystal violet staining based assay relative to control; format: functional; conditions: DSM 1104, 24 h
Method in brief: (§3)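 S. aureus set to 0.5 McFarland turbidity and grown with serially diluted compounds in CASO broth with 4% glucose, 24 h, 37 °C. Biofilm stained with crystal violet 15 min, washed three times, dye extracted with dilute acetic acid, absorbance read at 550 nm. Two repeats of three parallel experiments; methanol as negative control.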

[13] = tested on: Candida albicans; assay: Antibiofilm activity against Candida albicans DSM 11225 preformed biofilm after 24 hrs by MTT assay; format: functional, organism-based
Method in brief: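 C. albicans set to 0.5 McFarland turbidity; biofilm preformed 4 h at 37 °C in SB broth, then treated with serially diluted compounds for a further 24 h at 37 °C. Dispersal read by MTT reduction. Triplicate, two repetitions; methanol as negative control.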

[14] = tested on: Staphylococcus aureus; assay: Antimicrobial activity against Staphylococcus aureus DSM 1104 by serial dilution method; format: functional
[15] = tested on: Staphylococcus aureus; assay: Antibiofilm activity against Staphylococcus aureus DSM 1104 at 37 ug/ml after 24 hrs by crystal violet staining based assay relative to control; format: functional; conditions: DSM 1104, 24 h; method in brief: as §3
[16] = tested on: Staphylococcus aureus; assay: Antibiofilm activity against Staphylococcus aureus DSM 1104 at 150 ug/ml after 24 hrs by crystal violet staining based assay relative to control; format: functional; conditions: DSM 1104, 24 h; method in brief: as §3
[17] = tested on: Staphylococcus aureus; assay: Antibiofilm activity against Staphylococcus aureus DSM 1104 preformed biofilm after 24 hrs by crystal violet staining based assay; format: functional, organism-based
Method in brief: (§4)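 S. aureus set to 0.5 McFarland turbidity; biofilm preformed 24 h in CASO broth with 4% glucose, then exposed to compounds a further 24 h at 37 °C. Remaining biofilm quantified by crystal violet staining. Triplicate, two repetitions.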

[18] = tested on: Candida albicans; assay: Antimicrobial activity against Candida albicans DSM 11225 by serial dilution method; format: functional
[19] = tested on: KB 3-1; assay: Cytotoxicity against human KB 3.1 cells assessed as inhibition of cell growth after 5 days by MTT assay; format: cell-based; conditions: KB 3-1, 120 h; method in brief: as §1
[20] = tested on: Staphylococcus aureus; assay: Antibiofilm activity against Staphylococcus aureus DSM 1104 preformed biofilm at 256 ug/ml after 24 hrs by crystal violet staining based assay relative to control; format: functional; conditions: DSM 1104, 24 h; method in brief: as §4
[21] = tested on: Staphylococcus aureus; assay: Antibiofilm activity against Staphylococcus aureus DSM 1104 preformed biofilm at 128 ug/ml after 24 hrs by crystal violet staining based assay relative to control; format: functional; conditions: DSM 1104, 24 h; method in brief: as §4
[22] = tested on: Candida albicans; assay: Antibiofilm activity against Candida albicans DSM 11225 preformed biofilm at 8 ug/ml after 24 hrs by MTT assay relative to control; format: functional; conditions: DSM 11225, 24 h
[23] = tested on: Candida albicans; assay: Antibiofilm activity against Candida albicans DSM 11225 preformed biofilm at 16 ug/ml after 24 hrs by MTT assay relative to control; format: functional; conditions: DSM 11225, 24 h
[24] = tested on: Staphylococcus aureus; assay: Antibiofilm activity against Staphylococcus aureus DSM 1104 after 24 hrs by crystal violet staining based assay; format: functional, organism-based; method in brief: as §3
[25] = tested on: Staphylococcus aureus; assay: Antibiofilm activity against Staphylococcus aureus DSM 1104 at 64 ug/ml after 24 hrs by crystal violet staining based assay relative to control; format: functional; conditions: DSM 1104, 24 h; method in brief: as §3
[26] = tested on: Staphylococcus aureus; assay: Antibiofilm activity against Staphylococcus aureus DSM 1104 preformed biofilm at 64 ug/ml after 24 hrs by crystal violet staining based assay relative to control; format: functional; conditions: DSM 1104, 24 h; method in brief: as §4
[27] = tested on: Staphylococcus aureus; assay: Antibiofilm activity against Staphylococcus aureus DSM 1104 at 16 ug/ml after 24 hrs by crystal violet staining based assay relative to control; format: functional; conditions: DSM 1104, 24 h; method in brief: as §3
[28] = tested on: Staphylococcus aureus; assay: Antibiofilm activity against Staphylococcus aureus DSM 1104 at 256 ug/ml after 24 hrs by crystal violet staining based assay relative to control; format: functional; conditions: DSM 1104, 24 h; method in brief: as §3
[29] = tested on: Staphylococcus aureus; assay: Antibiofilm activity against Staphylococcus aureus DSM 1104 at 128 ug/ml after 24 hrs by crystal violet staining based assay relative to control; format: functional; conditions: DSM 1104, 24 h; method in brief: as §3

Compound: C/C(=C\c1csc(C)n1)[C@@H]1C[C@@H]2O[C@]2(C)CCC[C@H](C)[C@H](O)[C@@H](C)C(=O)C(C)(C)[C@@H](O)CC(=O)O1 [PATUPILONE]
- IC50 [1]: 0.0014 µM

Compound: CC(C)=CCC/C(C)=C/CC/C(C)=C/CO[C@@H](C(=O)O)[C@H](CC(=O)O)C(=O)O
- MIC [2]: 75 µg/mL (≈ 189 µM)
- MIC [3]: inactive
- MIC [4]: 18.8 µg/mL (≈ 47.4 µM)
- MIC [5]: 150 µg/mL (≈ 378 µM)
- MIC [6]: 9.4 µg/mL (≈ 23.7 µM)
- Activity [7]: Non-Toxic
- MIC [8]: 37.5 µg/mL (≈ 94.6 µM)
- Activity [9]: Non-Toxic
- MIC [10]: inactive

Compound: CC(C)=CCC[C@@](C)(O)[C@@H](O)CC/C(C)=C/CC/C(C)=C/CO[C@@H](C(=O)O)[C@H](CC(=O)O)C(=O)O
- MIC [2]: inactive
- MIC [3]: inactive
- MIC [4]: inactive
- MIC [5]: inactive
- Activity [7]: Non-Toxic
- MIC [8]: inactive
- Activity [9]: Non-Toxic
- MIC [10]: inactive

Compound: C[C@@H]1CO[C@H]2[C@@H]1CC[C@H](C)[C@]21C=C(CO)CC1
- MIC [2]: 75 µg/mL (≈ 317 µM)
- MIC [3]: inactive
- MIC [4]: 300 µg/mL (≈ 1270 µM)
- MIC [5]: inactive
- MIC [6]: 75 µg/mL (≈ 317 µM)
- Activity [7]: Non-Toxic
- MIC [8]: inactive
- Activity [9]: Non-Toxic
- MIC [10]: inactive

Compound: C/C(=C\CC/C(C)=C/CO[C@@H](C(=O)O)[C@H](CC(=O)O)C(=O)O)CC/C=C(\C)CC/C=C(\C)C(=O)O
- MIC [2]: inactive
- MIC [3]: inactive
- MIC [4]: inactive
- MIC [5]: inactive
- MIC [6]: 75 µg/mL (≈ 152 µM)
- Activity [7]: Non-Toxic
- MIC [8]: inactive
- Activity [9]: Non-Toxic
- MIC [10]: inactive

Compound: O=C(O)c1cn(C2CC2)c2cc(N3CCNCC3)c(F)cc2c1=O [CIPROFLOXACIN]
- MIC [4]: 2.3 µg/mL (≈ 6.94 µM)
- MIC [11]: 2.3 µg/mL (≈ 6.94 µM)

Compound: C=C1C(=O)O[C@@H](C)[C@@H]1O
- inhibition at 75 µg/mL [12]: 92%
- Activity [13]: inactive
- MIC [14]: 150 µg/mL (≈ 1170 µM)
- inhibition at 37 µg/mL [15]: 85%
- inhibition at 150 µg/mL [16]: 99%
- Activity [17]: inactive

Compound: NYSTATIN
- MIC [2]: 9.4 µg/mL
- MIC [18]: 16.7 µg/mL
- MIC [8]: 16.7 µg/mL
- MIC [10]: 16.7 µg/mL

Compound: CC(C)=CCC/C(C)=C/CC/C(C)=C/CC/C(C)=C/CO[C@@H](C(=O)O)[C@H](CC(=O)O)C(=O)O
- MIC [2]: 75 µg/mL (≈ 161 µM)
- IC50 [19]: 6 µM
- inhibition at 256 µg/mL [20]: 49%
- inhibition at 128 µg/mL [21]: 37%
- MIC [14]: > 256 µg/mL
- inhibition at 8 µg/mL [22]: 52%
- MIC [3]: inactive
- inhibition at 16 µg/mL [23]: 72%
- MIC [4]: 300 µg/mL (≈ 646 µM)
- Activity [24]: Dose-dependent effect
- inhibition at 64 µg/mL [25]: 54%
- MIC [5]: 300 µg/mL (≈ 646 µM)
- MIC [6]: 37.5 µg/mL (≈ 80.7 µM)
- MIC [18]: 64 µg/mL (≈ 138 µM)
- inhibition at 64 µg/mL [26]: 1.5%
- inhibition at 16 µg/mL [27]: 28%
- MIC [8]: 300 µg/mL (≈ 646 µM)
- Activity [9]: Non-Toxic
- MIC ([10]; Hansenula anomala): 150 µg/mL (≈ 323 µM)
- inhibition at 256 µg/mL [28]: 86%

Compound: C/C(=C\CC/C(C)=C/CC/C(C)=C/CC/C(C)=C/CO[C@@H](C(=O)O)[C@H](CC(=O)O)C(=O)O)CO
- MIC [2]: 75 µg/mL (≈ 156 µM)
- MIC [3]: inactive
- MIC [4]: 37.5 µg/mL (≈ 78 µM)
- MIC [5]: 75 µg/mL (≈ 156 µM)
- MIC [6]: 18.8 µg/mL (≈ 39 µM)
- Activity [7]: Non-Toxic
- MIC [8]: 37.5 µg/mL (≈ 78 µM)
- Activity [9]: Non-Toxic
- MIC [10]: inactive

Compound: COC(=O)C[C@H](C(=O)O)[C@@H](OC/C=C(\C)CC/C=C(\C)CC/C=C(\C)CCC=C(C)C)C(=O)O
- MIC [2]: 150 µg/mL (≈ 313 µM)
- MIC [14]: > 256 µg/mL
- inhibition at 128 µg/mL [29]: 38%
- MIC [3]: inactive
- MIC [4]: 300 µg/mL (≈ 627 µM)
- Activity [24]: Dose-dependent effect
- inhibition at 64 µg/mL [25]: 11%
- MIC [5]: 300 µg/mL (≈ 627 µM)
- MIC [6]: 37.5 µg/mL (≈ 78.3 µM)
- Activity [7]: Non-Toxic
- MIC [8]: inactive
- Activity [9]: Non-Toxic
- MIC [10]: inactive
- inhibition at 256 µg/mL [28]: 86%

Compound: CN(C)[C@@H]1C(=O)C(C(N)=O)=C(O)[C@@]2(O)C(=O)C3=C(O)c4c(O)cccc4[C@@](C)(O)[C@H]3[C@H](O)[C@@H]12
- MIC [14]: 1 µg/mL (≈ 2.17 µM)
- MIC [5]: 1 µg/mL (≈ 2.17 µM)
- MIC [6]: 8.3 µg/mL (≈ 18 µM)

Compound: C/C(=C\CC/C(C)=C/CO[C@@H](C(=O)O)[C@H](CC(=O)O)C(=O)O)CC/C=C(\C)CC[C@H](O)C(C)(C)O
- MIC [2]: 300 µg/mL (≈ 602 µM)
- MIC [3]: inactive
- MIC [4]: inactive
- MIC [5]: inactive
- MIC [6]: 300 µg/mL (≈ 602 µM)
- Activity [7]: Non-Toxic
- MIC [8]: inactive
- Activity [9]: Non-Toxic
- MIC [10]: inactive
